Experiments:
[1] = melting temperature; fluorescence melt of hairpins on a sequencing array, two-state fit, raised by 9.35 °C to match UV melts; details: sodium 0.088 M
How it was run: (§1)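 Melting temperature and folding enthalpy were derived from bootstrapped two-state fits. The fitted temperatures were raised by 9.35 °C to agree with UV melts, and four replicates were combined by inverse variance. The underlying data were Cy3 fluorescence images of library hairpins, with annealed Cy3 and quencher oligos, on a sequenced MiSeq flow cell in 50 mM Na-HEPES pH 8.0, 25 mM NaCl, taken in 2.5 °C steps up to 60 °C, normalised to pre-quench Cy3 and to control constructs.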

[2] = folding enthalpy; higher = less favourable; fluorescence melt of hairpins on a sequencing array, two-state fit; details: sodium 0.088 M
How it was run: as §1

Sequence	Tm [1] [°C]	folding enthalpy [2] [kcal/mol]
GTTGGGGGAAACCCTAAC (((.(((....))).)))	45.1	-26.6
GTTGGGGGAAACCCTGAC ((..(((....)))..))	35.6	-23.8
GTTGGGGGAAACCTCGAC ((.(.((....)).).))	34.7	-23.5
GTTGGGGGAAACTCCAGC (.(((.(....).))).)	35.8	-23.5
GTTGGTCGAAAGACAAAC (((.(((....))).)))	48.5	-26.5
GTTGGTCGAAAGACTAAC (((.(((....))).)))	50.9	-25.9
GTTGGTGAAAACCAAC ((((((....))))))	58.5	-37
GTTGGTGGAAACATCGAC ((.(.((....)).).))	35.1	-21.1
GTTGTAGGAAACCACAAC (((((.(....).)))))	39.9	-32.5
GTTGTCCCGAAAGGGAAC (((..(((....))))))	50.4	-20.7
GTTGTCCGAAAGGATAAC (((.(((....))).)))	51.9	-44.9
GTTGTCGAAAGACTAAAC ((((((....)))..)))	29.5	-13.6
GTTGTCGAAAGACTTAAC ((((((....)))..)))	27.2	-10
GTTGTCGGAAACGATAAC (((.(((....))).)))	47.8	-34.6
GTTGTCGGAAACGGCAAC ((((.((....)).))))	56.2	-37.7
GTTGTGGGAAACCATAAC (((.(((....))).)))	43.5	-32.4
GTTGTGGGAAACCATAGC (.(.(((....))).).)	27.6	-12.7
GTTTAAGAAATTAAAC ((((((....))))))	32.4	-16.8
GTTTAAGCGAAAGCTAAC (((..(((....))))))	32	-11.8
GTTTAAGGAAACCTAAAC (((((.(....).)))))	24.8	-9.26
GTTTACGCGAAAGCGAAC (((..(((....))))))	31.8	-9.1
GTTTACGGAAACGTGAAC (((.(((....))).)))	46	-27.7
GTTTAGACGAAAGTCAAC (((..(((....))))))	30.4	-9.97

Sequence	Tm [1] [°C]	folding enthalpy [2] [kcal/mol]
GTTTAGGGAAACCTAAAC (((((((....)))))))	52.7	-39.9
GTTTATGGAAACATAAGC (.(((((....))))).)	33.7	-20.8
GTTTATGGAAACATAGAC ((.((((....)))).))	32.2	-23.7
GTTTATGGAAACGTAAAC (((((.(....).)))))	37.5	-30
GTTTCAACGAAAGTTAAC (((..(((....))))))	35.5	-15.8
GTTTCACGAAAGTGAAC (((.(((....))))))	49.4	-14.4
GTTTCCGAAAGGACAAAC ((((((....)))..)))	26.1	-9.58
GTTTCCGAAAGGACGAAC ((((((....)))..)))	21.9	-9.15
GTTTCCGAAAGGAGGAAC ((((((....)))..)))	27.4	-9.8
GTTTCGCGAAAGCGAAC (((.(((....))))))	53.9	-10.4
GTTTCGCGAAAGCGGAAC (((.(((....))).)))	59.2	-23.4
GTTTCGGGAAACCGAAAC (((((((....)))))))	62.5	-40.2
GTTTCGGGAAACTGAGAC ((.((.(....).)).))	35.7	-13.2
GTTTCGGGAAACTGGAAC (((.(.(....).).)))	39.8	-13.5
GTTTCTCGAAAGAGAAC (((.(((....))))))	42.4	-17.1
GTTTCTCGAAAGAGGAAC (((.(((....))).)))	49.1	-34.7
GTTTCTGGAAACGGAAAC (((((.(....).)))))	45.5	-31.8
GTTTGAACGAAAGTTAAC (((..(((....))))))	24.4	-12.3
GTTTGAGGAAACTTAAGC (.((.((....)).)).)	31.9	-13.9
GTTTGCGAAAGCAGTAAC ((((((....)))..)))	30.6	-12.9
GTTTGCGGAAACGCGAAC (((.(((....))).)))	56.9	-35.7
GTTTGCGGAAACGTAAAC ((((.((....)).))))	48.6	-32.3
GTTTGGAAACAAAC (((((....)))))	45.6	-24.5

Sequence	Tm [1] [°C]	folding enthalpy [2] [kcal/mol]
GTTTGGCCGAAAGGCAAC (((..(((....))))))	37.7	-11.5
GTTTGGGAAACCAAAC ((((((....))))))	53.2	-39.5
GTTTGGGGAAACCCGAAC (((.(((....))).)))	49.3	-36.5
GTTTGTGAAAACAAAC ((((((....))))))	53.7	-37.6
GTTTGTGGAAACACAAGC (.(((((....))))).)	45.1	-23.1
GTTTGTGGAAACACGAAC (((.(((....))).)))	49	-36
GTTTTACCGAAAGGTAAC (((..(((....))))))	33.6	-12.3
GTTTTACGAAAGTAGAAC (((.(((....))).)))	41.2	-29.2
GTTTTAGGAAACTAAGAC ((.((((....)))).))	29	-15.7
GTTTTCCGAAAGGATAAC (((.(((....))).)))	44.9	-28.4
GTTTTCGGAAACGGAAAC ((((.((....)).))))	47.1	-27.1
GTTTTGACGAAAGTCAAC (((..(((....))))))	34.6	-11.5
GTTTTGCGAAAGCAGAAC (((.(((....))).)))	51.4	-29.9
GTTTTGGGAAACCAGAAC (((.(((....))).)))	38.1	-26.9
GTTTTTGGAAACGAAAAC (((((.(....).)))))	40.4	-31.3
TACCCGAAAGGGTA (((((....)))))	66.1	-14.4
TAGACGAAAGTCTA (((((....)))))	50.9	-15.3
TAGAGGAAACTCTA (((((....)))))	32.1	-8.94
TATACGAAAGTATA (((((....)))))	42.1	-14.9
TATCGGAAACGATA (((((....)))))	43	-17.8
TATGGGAAACCATA (((((....)))))	37.2	-14.9
TCACAGAAATGTGA (((((....)))))	39.8	-14.6
TCAGTGAAAACTGA (((((....)))))	42.6	-16.9

Sequence	Tm [1] [°C]	folding enthalpy [2] [kcal/mol]
TCATCGAAAGATGA (((((....)))))	49.7	-22.9
TCATGGAAACATGA (((((....)))))	39.8	-24.5
TCCAGGAAACTGGA (((((....)))))	46	-22.8
TCCTGGAAACAGGA (((((....)))))	45.5	-18.4
TCGTGGAAACACGA (((((....)))))	53.7	-18.3
TCGTTGAAAAACGA (((((....)))))	44.7	-20.3
TCTCAGAAATGAGA (((((....)))))	31.1	-12.2
TCTGAGAAATCAGA (((((....)))))	33.4	-11.1
TGAGTGAAAACTCA (((((....)))))	42.4	-18.3
TGCGTGAAAACGCA (((((....)))))	66.2	-18.1
TGTCAGAAATGACA (((((....)))))	40.2	-17.6
TGTCTGAAAAGACA (((((....)))))	47.2	-20.4
TGTGAGAAATCACA (((((....)))))	38.9	-18.3
TGTGTGAAAACACA (((((....)))))	49	-20
TGTTCGAAAGAACA (((((....)))))	52.3	-17.1
TTAGCGAAAGCTAA (((((....)))))	51.2	-16.2
TTCGTGAAAACGAA (((((....)))))	46.4	-20.2
TTCTCGAAAGAGAA (((((....)))))	49.1	-15.2
TTGGTGAAAACCAA (((((....)))))	44.8	-15.8
TTGTGGAAACACAA (((((....)))))	40.4	-19.7
TTTGGGAAACCAAA (((((....)))))	38.2	-13.6

Source: the array DNA melting data of Ke et al. (doi:10.1101/2024.01.08.574731)
